Consider eight compounds from ChEMBL document CHEMBL4261639, “Cell-Active Small Molecule Inhibitors of the DNA-Damage Repair Enzyme Poly(ADP-ribose) Glycohydrolase (PARG): Discovery and Optimization of Orally Bioavailable Quinazolinedione Sulfonamides” (J Med Chem, 2018).

Data set [1] in a line: Solubility of the compound. Format: physicochemical.
Data set [2] is described as follows: AUC in CD1 mouse at 1 mg/kg, iv administered as single dose by LC-MS/MS analysis. The data set is classed as ADME, organism-based. The following applies: in vivo. An outline of the steps: (§1)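 Male CD-1 mice (n = 2) received a single intravenous dose at a nominal 1 mg/kg.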
A short description of data set [3]: Clearance in CD1 mouse at 1 mg/kg, iv administered as single dose by LC-MS/MS analysis. Format: ADME, organism-based. As to conditions: in vivo. An outline of the steps: as §1
Data set [4] in a line: Apparent permeability across apical to basolateral side in human Caco2 cells. The following applies: Caco-2. Format: ADME, cell-based.
Data set [5] can be described thus: Efflux ratio of apparent permeability in human Caco2 cells. The following applies: Caco-2.
The test system of data set [6] is PARG (human, full length). Kind of data set: Selectivity ratio of cytotoxicity for human HeLa cells to EC50 for human full length PARG. Format: toxicity, cell-based.
Data set [7] is described as follows: Oral bioavailability in CD1 mouse at 5 mg/kg administered as single dose by LC-MS/MS analysis. Format: ADME, organism-based. The following applies: in vivo. An outline of the steps: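 Male CD-1 mice (n = 2) were dosed orally at a nominal 5 mg/kg, with a separate intravenous group (n = 2) at a nominal 1 mg/kg for comparison.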
For a further data set, the target named is Cytochrome P450 3A4 (Homo sapiens, UniProt P08684). Kind of data set: Inhibition of CYP3A4 (unknown origin). The data set is classed as ADME.
Cytochrome P450 3A4, sequence (P08684 whole entry): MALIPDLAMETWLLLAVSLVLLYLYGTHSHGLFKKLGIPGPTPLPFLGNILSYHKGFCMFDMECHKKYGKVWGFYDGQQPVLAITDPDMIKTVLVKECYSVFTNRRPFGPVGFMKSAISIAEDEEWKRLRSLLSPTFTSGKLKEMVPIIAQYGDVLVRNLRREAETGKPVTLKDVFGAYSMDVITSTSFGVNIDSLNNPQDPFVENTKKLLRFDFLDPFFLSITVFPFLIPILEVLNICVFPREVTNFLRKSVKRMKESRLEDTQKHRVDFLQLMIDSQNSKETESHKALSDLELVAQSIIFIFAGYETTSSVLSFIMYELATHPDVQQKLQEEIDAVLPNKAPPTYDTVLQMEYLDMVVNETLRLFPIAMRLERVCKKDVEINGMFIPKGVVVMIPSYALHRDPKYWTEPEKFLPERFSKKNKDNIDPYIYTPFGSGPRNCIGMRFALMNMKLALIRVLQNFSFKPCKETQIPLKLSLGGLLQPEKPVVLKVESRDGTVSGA
In a further data set the target is T1, CYP1A (Homo sapiens, UniProt P04798+P05177).
T1 sequence (P04798 whole entry): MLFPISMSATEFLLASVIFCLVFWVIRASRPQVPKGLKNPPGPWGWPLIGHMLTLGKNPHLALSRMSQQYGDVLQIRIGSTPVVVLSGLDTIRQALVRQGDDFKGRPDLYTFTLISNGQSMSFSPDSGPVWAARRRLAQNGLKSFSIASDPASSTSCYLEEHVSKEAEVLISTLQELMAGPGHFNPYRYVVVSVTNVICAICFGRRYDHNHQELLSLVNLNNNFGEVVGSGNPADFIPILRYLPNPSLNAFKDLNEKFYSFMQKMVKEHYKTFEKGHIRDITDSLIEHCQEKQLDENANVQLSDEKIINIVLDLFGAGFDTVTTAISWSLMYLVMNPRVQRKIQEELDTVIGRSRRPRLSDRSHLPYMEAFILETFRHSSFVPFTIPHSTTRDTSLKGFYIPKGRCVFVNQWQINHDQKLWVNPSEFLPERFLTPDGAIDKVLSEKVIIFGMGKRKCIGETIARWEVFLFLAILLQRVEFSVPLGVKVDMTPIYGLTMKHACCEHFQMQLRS
T1 sequence (P05177 whole entry): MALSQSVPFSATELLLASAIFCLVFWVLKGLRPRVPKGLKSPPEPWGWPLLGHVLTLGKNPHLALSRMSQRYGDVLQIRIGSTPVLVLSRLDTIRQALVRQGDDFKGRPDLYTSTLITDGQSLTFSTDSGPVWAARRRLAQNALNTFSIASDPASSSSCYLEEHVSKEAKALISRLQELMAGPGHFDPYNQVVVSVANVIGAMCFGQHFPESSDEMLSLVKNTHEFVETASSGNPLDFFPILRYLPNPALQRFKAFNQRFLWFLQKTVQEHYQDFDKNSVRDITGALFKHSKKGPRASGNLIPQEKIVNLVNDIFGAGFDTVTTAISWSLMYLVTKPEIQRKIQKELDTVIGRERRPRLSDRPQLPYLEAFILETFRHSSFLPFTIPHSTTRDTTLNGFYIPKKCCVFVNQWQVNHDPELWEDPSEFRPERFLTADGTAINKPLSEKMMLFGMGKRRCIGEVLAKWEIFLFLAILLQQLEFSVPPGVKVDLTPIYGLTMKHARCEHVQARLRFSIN
Put plainly: Inhibition of CYP1A (unknown origin). The data set is classed as ADME, protein assay.

Data set [8] in a line: Volume of distribution in CD1 mouse at 1 mg/kg, iv administered as single dose by LC-MS/MS analysis. Format: ADME, organism-based. As to conditions: in vivo. An outline of the steps: as §1
The target in the next data set is Cytochrome P450 2D6 (Homo sapiens, UniProt P10635). Kind of data set: Inhibition of CYP2D6 (unknown origin). The data set is classed as ADME.
Cytochrome P450 2D6, sequence (P10635 whole entry): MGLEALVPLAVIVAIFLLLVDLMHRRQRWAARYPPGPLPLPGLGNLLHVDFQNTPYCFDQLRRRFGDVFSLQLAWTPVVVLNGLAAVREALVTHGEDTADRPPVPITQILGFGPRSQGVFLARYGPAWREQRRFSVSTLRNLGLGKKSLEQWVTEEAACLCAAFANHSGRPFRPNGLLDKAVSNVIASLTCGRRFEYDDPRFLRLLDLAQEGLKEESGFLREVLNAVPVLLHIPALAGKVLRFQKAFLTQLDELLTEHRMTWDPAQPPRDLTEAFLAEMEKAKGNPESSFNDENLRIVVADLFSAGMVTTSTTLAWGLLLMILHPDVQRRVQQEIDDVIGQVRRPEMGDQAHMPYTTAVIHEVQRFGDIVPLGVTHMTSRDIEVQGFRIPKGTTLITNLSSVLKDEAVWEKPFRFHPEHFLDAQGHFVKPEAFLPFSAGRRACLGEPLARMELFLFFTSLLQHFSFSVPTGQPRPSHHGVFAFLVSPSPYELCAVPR
A short description of data set [9]: Clearance in mouse hepatocytes assessed per million cells.
Data set [10] can be described thus: Half life in CD1 mouse at 1 mg/kg, iv administered as single dose by LC-MS/MS analysis. The data set is classed as ADME, organism-based. As to conditions: in vivo. An outline of the steps: as §1
The target of another data set is Cytochrome P450 2C9 (Homo sapiens, UniProt P11712). Kind of data set: Inhibition of CYP2C9 (unknown origin). The data set is classed as ADME.
Cytochrome P450 2C9, sequence (P11712 whole entry): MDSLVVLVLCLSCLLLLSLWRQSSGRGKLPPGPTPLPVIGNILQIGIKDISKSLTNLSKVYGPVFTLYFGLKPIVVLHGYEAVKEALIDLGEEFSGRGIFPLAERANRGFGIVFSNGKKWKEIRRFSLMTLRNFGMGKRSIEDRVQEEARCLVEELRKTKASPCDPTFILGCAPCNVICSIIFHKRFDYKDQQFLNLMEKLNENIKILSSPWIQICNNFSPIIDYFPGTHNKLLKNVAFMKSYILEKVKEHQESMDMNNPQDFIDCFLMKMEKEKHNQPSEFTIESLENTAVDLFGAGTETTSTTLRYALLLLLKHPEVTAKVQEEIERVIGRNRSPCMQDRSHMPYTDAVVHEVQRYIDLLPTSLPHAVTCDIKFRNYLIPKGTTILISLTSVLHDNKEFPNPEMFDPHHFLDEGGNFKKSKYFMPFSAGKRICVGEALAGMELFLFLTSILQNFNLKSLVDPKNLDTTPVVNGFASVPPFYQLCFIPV
Data set [11] deals with T2, Poly(ADP-ribose) glycohydrolase (Homo sapiens, UniProt Q86W56). Kind of data set: Inhibition of PARG in human HeLa cells assessed as induction of MMS-induced PAR chains preincubated for 1 hr followed by MMS addition and measured after 1 hr by Alexofluor 488-conjugated secondary antibody and Hoechst 33342 staining based assay. Format: cell-based. An outline of the steps:
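Acute (1 h) cell-based proof-of-mechanism assay measuring persistence of PAR chains, i.e. blockade of PARG-mediated PAR degradation, across a dose range. EC50 values are means of at least 4 independent measurements, with standard deviations.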

The target of data set [12] is T2, Poly(ADP-ribose) glycohydrolase. Kind of data set: Inhibition of human full length PARG using Bt-NAD ribosylated PARP1 substrate after 10 mins by TR-FRET assay.
The nature of data set [13]: Clearance in human liver microsomes.
For the next data set, the target named is Cytochrome P450 2C19 (Homo sapiens, UniProt P33261). Put plainly: Inhibition of CYP2C19 (unknown origin). Format: ADME.
Cytochrome P450 2C19, sequence (P33261 whole entry): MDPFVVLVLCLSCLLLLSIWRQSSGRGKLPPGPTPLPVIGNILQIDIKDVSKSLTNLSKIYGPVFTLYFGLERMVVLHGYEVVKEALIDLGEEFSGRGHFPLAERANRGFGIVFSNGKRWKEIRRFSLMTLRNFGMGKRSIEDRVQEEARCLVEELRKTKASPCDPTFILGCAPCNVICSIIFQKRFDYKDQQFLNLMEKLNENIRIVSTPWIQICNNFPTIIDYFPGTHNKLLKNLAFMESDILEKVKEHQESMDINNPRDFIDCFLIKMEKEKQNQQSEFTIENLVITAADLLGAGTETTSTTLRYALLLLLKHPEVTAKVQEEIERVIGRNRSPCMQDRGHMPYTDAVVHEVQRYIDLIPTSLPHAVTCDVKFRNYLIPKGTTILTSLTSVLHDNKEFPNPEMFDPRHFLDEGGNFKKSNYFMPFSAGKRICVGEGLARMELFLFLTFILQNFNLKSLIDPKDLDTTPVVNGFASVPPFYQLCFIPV
The nature of data set [14]: Clearance in mouse liver microsomes.
The next data set concerns HeLa. Kind of data set: Cytotoxicity against human HeLa cells after 72 hrs by Hoechst 33342 staining based assay. The data set is classed as cell-based.
The nature of data set [15]: Partition coefficient, log D of compound at pH 7.4. The data set is classed as physicochemical. The following applies: octanol/water.
Data set [16] can be described thus: Solubility of the compound by turbidimetric method. The data set is classed as physicochemical.
Data set [17] has as its target Poly [ADP-ribose] polymerase 1 (Homo sapiens, UniProt P09874). Put plainly: Inhibition of human PARP1 expressed in Escherichia coli using activated DNA as substrate after 60 mins by peroxy glow reagent A/B based assay.
Data set [18] deals with T3, ADP-ribosylhydrolase ARH3 (Homo sapiens, UniProt Q9NX46).
T3 sequence (Q9NX46 whole entry): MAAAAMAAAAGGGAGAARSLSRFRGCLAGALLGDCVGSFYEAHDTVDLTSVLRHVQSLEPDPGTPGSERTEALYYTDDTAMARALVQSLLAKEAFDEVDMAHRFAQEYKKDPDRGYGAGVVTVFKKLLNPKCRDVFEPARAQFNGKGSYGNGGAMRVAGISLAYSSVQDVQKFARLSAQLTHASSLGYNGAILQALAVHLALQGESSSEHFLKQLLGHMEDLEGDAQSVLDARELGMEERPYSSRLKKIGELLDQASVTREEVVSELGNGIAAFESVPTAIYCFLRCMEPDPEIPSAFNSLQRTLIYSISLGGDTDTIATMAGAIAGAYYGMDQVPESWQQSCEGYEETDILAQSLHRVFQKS
Kind of data set: Inhibition of human full length C-terminus His-tagged ARH3 expressed in Escherichia coli using Bt-NAD ribosylated PARP1 substrate after 30 mins by TR-FRET assay.

In brackets after ≈: the same amount, converted by molar mass.

T2 sequence (Q86W56 whole entry): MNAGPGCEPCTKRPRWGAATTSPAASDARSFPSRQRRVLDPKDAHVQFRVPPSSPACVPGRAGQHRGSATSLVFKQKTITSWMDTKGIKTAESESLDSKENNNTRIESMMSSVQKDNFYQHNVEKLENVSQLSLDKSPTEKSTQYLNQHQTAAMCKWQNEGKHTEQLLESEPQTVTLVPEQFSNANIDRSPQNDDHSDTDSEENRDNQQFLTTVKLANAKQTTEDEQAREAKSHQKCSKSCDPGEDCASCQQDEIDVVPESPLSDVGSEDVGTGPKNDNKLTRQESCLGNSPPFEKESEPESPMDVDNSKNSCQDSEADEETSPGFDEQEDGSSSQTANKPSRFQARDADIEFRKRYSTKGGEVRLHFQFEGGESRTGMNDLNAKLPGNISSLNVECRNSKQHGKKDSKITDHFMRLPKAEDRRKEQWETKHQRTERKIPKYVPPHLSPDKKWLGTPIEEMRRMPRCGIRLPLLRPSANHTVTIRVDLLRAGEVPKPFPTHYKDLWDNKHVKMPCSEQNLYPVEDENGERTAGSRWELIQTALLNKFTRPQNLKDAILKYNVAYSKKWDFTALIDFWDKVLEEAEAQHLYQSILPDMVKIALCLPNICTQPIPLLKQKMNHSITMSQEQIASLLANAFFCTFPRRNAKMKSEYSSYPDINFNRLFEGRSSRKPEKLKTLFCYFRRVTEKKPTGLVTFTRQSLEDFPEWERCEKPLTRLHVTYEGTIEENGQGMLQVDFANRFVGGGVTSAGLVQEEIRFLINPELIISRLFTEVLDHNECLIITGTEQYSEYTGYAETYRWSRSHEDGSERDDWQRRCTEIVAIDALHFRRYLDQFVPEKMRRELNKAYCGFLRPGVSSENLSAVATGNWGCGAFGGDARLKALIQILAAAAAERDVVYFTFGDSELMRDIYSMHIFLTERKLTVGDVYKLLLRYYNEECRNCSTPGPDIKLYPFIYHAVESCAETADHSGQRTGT
Poly [ADP-ribose] polymerase 1, sequence (P09874 whole entry): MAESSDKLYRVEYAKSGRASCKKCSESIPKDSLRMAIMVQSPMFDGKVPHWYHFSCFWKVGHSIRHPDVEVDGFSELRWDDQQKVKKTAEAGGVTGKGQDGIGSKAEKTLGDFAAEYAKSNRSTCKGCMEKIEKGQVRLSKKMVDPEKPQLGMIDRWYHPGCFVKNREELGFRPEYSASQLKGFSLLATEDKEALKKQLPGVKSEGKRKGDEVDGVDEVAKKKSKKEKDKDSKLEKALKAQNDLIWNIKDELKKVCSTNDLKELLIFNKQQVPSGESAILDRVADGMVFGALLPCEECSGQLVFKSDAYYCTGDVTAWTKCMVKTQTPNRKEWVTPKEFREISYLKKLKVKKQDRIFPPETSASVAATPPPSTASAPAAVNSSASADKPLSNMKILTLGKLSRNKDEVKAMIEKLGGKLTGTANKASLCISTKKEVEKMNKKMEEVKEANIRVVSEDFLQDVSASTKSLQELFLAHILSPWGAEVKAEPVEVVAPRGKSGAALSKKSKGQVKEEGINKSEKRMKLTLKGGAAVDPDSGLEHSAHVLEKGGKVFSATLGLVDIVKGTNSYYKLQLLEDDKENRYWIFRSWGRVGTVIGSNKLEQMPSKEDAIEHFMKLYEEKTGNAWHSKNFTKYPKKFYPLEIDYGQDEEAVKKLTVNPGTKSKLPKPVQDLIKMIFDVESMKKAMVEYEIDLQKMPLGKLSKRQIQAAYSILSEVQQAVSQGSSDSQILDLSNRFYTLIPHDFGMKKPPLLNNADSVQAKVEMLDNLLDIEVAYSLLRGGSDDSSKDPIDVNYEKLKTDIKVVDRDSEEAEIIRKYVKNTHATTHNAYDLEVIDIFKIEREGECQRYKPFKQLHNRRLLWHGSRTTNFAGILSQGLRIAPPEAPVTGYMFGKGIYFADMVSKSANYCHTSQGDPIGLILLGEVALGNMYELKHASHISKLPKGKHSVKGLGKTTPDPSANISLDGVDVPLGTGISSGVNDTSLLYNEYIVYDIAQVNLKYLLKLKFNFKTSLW

Regarding `Cc1cc(Cn2c(=O)c3cc(S(=O)(=O)NC4(C)CC4)ccc3n(CC3COC3)c2=O)on1`, in data set [1], the solubility was greater than 100 µM. For the same compound, in data set [2], the area under the curve (AUC) stood at 90 ng·h/mL. In data set [3], this compound showed a clearance of 167 mL/min/kg. The Papp A→B in [4] is 1.9 ×10⁻⁶ cm/s. In addition, the efflux ratio in [5] is 21. Also, the selectivity ratio in data set [6] is greater than 100. Besides, the bioavailability in [7] turned out to be 25%. Also, the IC50 on Cytochrome P450 3A4, on CYP1A, on Cytochrome P450 2D6, against Cytochrome P450 2C9 and against Cytochrome P450 2C19 was greater than 25000 nM throughout. The compound further displayed a volume of distribution (Vd) in data set [8] of 2.5 L/kg. In addition, the intrinsic clearance (hepatocyte CLint) in data set [9] amounted to 25 µL/min/1e6 cells. Further, the half-life in data set [10] came out at 12 min. Besides, the EC50 is 280 nM in [11] and 340 nM in data set [12]. Besides, the figures for the microsomal CLint in data set [13] and in data set [14] were 19 µL/min/mg and 22 µL/min/mg, respectively.
Regarding `Cn1cc(Cn2c(=O)c3cc(S(=O)(=O)NC4(C)CC4)ccc3n(CC3COC3)c2=O)cn1`, the solubility in [1] is greater than 100 µM. The exposure (AUC) in data set [2] is 250 ng·h/mL. Also, the clearance in data set [3] was 66.7 mL/min/kg. The Papp A→B in [4] was 1 ×10⁻⁶ cm/s. Moreover, in data set [5], the efflux ratio amounted to 34. Besides, in data set [6], the selectivity ratio was greater than 100. This compound also registered a bioavailability in data set [7] of 41%. For the same compound, the IC50 against Cytochrome P450 3A4, at CYP1A, against Cytochrome P450 2D6, at Cytochrome P450 2C9 and against Cytochrome P450 2C19 was greater than 10000 nM in each case. The Vd in [8] turned out to be 1.4 L/kg. The hepatocyte CLint in data set [9] worked out at 24 µL/min/1e6 cells. For the same compound, the half-life in data set [10] turned out to be 22 min. Also, the EC50 is 250 nM in [11] and 69 nM in data set [12]. The intrinsic clearance (microsomal CLint) in [13] came to 9.2 µL/min/mg; in data set [14] it was 16 µL/min/mg.
In the case of `Cc1cc(Cn2c(=O)n(Cc3cnc(C)s3)c(=O)c3cc(S(=O)(=O)NC4(C)CC4)ccc32)n(C)n1`, the selectivity ratio in data set [6] is greater than 100. In addition, the EC50 in data set [11] came to 37 nM; in [12], 26 nM. Moreover, the intrinsic clearance (microsomal CLint) in [13] came to 79 µL/min/mg.
As to `Cn1c(=O)c2cc(S(=O)(=O)NC3(C)CC3)ccc2n(C)c1=O`, the Activity in the data set with HeLa was greater than 30 µM. This compound also returned a logD in [15] of 1.73. The compound also yielded a solubility (kinetic) in [16] greater than 100 µM. Moreover, the EC50 in data set [11] is 1800 nM; in data set [12] it was 3900 nM.
`CC(C)(C)NS(=O)(=O)c1ccc2c(c1)C(=O)c1ccccc1C2=O` yielded an Activity in the data set on HeLa of 16 µM. The compound further showed a kinetic solubility in data set [16] of 20 µM (≈ 6.87 µg/mL). In addition, the EC50 in data set [11] stood at 30000 nM; in [12], 81000 nM.
`Cn1c(=O)c2cc(S(=O)(=O)NC3(C)CC3)ccc2n(CC2CC2)c1=O`: the EC50 is greater than 150000 nM in [17], greater than 100000 nM in [18], 620 nM in data set [11] and 440 nM in data set [12]. For the same compound, the selectivity ratio in [6] is greater than 100.
For the compound `Cc1ncc(Cn2c(=O)c3cc(S(=O)(=O)NC4(C)CC4)ccc3n(CC3CC3)c2=O)s1`, the EC50 in data set [17] was greater than 150000 nM; in [18], greater than 100000 nM; in data set [11], 28 nM; in data set [12] it was 19 nM. Moreover, the intrinsic metabolic clearance (microsomal CLint) in data set [13] came out at 160 µL/min/mg.
For the compound `Cc1cc(Cn2c(=O)n(Cc3cnn(C)c3)c(=O)c3cc(S(=O)(=O)NC4(C)CC4)ccc32)n(C)n1`, the EC50 in data set [17] was greater than 150000 nM; in data set [18], greater than 100000 nM; in data set [11] it was 88 nM; in data set [12], 23 nM. For the same compound, the selectivity ratio in [6] is greater than 100. Moreover, in [13], the microsomal CLint is 34 µL/min/mg.
